From ChEMBL document CHEMBL4376814, “Novel cyclin-dependent kinase 9 (CDK9) inhibitor with suppression of cancer stemness activity against non-small-cell lung cancer” (Eur J Med Chem, 2019)
The source made the active and inactive calls. The rule behind the calls is not given here.

Experiments:
[1] = target: CDK9/cyclin T1 (Homo sapiens) (UniProt O60563+P50750); experiment: Inhibition of recombinant full-length human CDK9/cyclinT1 at 500 nM using KTFCGTPEYLAPEVRREPRILSEEEQEMFRDFDYIADWC peptide as substrate measured after 40 mins in presence of [gamma33P]ATP by scintillation counting method relative to control; assay type: protein-complex assay
Outline: (§1)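 Percent inhibition of kinase activity at a single compound concentration, measured by the outsourced Eurofins KinaseProfiler panel. Values are the mean of two independent experiments.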

NCI-H1299 [2] = experiment: Induction of apoptosis in human H1299 cells assessed as necrotic cells at 0.5 uM after 48 hrs by AnnexinV-FITC/PI staining-based flow cytometric analysis (reference value: 0.9%); assay type: functional
NCI-H1299 [3] = experiment: Antitumour activity against human H1299 cells xenografted in Balb/c mouse assessed as inhibition of phosphorylation of RNA polymerase 2 CTD domain at Ser 5 residue at 20 to 80 mg/kg, po administered for 3 weeks by […] based light microscopic analysis; assay type: functional, organism-based
Outline: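 Tumours came from the H1299 oral-dosing xenograft run for 3 weeks. Formalin-fixed, paraffin-embedded 5-µm sections were deparaffinized and rehydrated. Primary antibodies (CDK9, cyclin T1, p-Rb Ser780, RNAPII CTD Ser5, Oct4) used at 1:100 overnight at 4 °C. Biotinylated secondary for 1 h at room temperature, then ABC-peroxidase/DAB, hematoxylin counterstain and light microscopy.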

[4] = target: Aurora kinase B (Homo sapiens) (UniProt Q96GD4); experiment: Inhibition of recombinant full-length human AURKB at 1 uM using AKRRRLSSLRA as substrate measured after 40 mins in presence of [gamma33P]ATP by scintillation counting method relative to control
Sequence of Aurora kinase B (Homo sapiens) (Q96GD4 whole entry): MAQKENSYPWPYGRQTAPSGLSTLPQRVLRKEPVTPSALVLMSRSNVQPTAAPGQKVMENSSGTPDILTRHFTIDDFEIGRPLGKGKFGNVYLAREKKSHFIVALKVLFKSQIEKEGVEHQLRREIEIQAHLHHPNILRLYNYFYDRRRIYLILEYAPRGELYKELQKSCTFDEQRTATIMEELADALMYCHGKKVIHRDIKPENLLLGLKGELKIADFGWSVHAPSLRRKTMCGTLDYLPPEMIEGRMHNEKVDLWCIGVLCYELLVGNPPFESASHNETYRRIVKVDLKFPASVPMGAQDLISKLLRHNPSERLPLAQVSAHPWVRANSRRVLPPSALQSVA

[5] = test system: Tyrosine-protein kinase receptor UFO (Homo sapiens), P30530 [Q764R]; experiment: Inhibition of recombinant human AXL Q764R mutant (473 to end residues) at 1 uM using KKSRGDYMTMQIG as substrate measured after 40 mins in presence of [gamma33P]ATP by scintillation counting method relative to control
[6] = target: Calcium/calmodulin-dependent protein kinase type IV (Homo sapiens) (UniProt Q16566); experiment: Inhibition of recombinant full-length human CaMK4 at 1 uM using calmodulin as substrate measured after 40 mins in presence of [gamma33P]ATP by scintillation counting method relative to control
Sequence of Calcium/calmodulin-dependent protein kinase type IV (Homo sapiens) (Q16566 whole entry): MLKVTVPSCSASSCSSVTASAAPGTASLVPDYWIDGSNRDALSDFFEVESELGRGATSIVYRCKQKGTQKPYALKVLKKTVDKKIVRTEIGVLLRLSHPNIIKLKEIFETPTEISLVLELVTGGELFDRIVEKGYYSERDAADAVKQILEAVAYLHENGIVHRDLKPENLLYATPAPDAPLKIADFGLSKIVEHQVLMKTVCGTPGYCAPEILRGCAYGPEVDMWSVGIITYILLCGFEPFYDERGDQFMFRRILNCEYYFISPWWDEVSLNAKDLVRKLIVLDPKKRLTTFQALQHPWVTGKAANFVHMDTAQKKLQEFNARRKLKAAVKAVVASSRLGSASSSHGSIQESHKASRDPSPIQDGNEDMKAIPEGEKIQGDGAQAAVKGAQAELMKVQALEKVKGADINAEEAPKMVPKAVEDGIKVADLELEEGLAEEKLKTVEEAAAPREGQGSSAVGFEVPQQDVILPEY

[7] = test system: Calcium/calmodulin-dependent protein kinase kinase 2 (Homo sapiens), Q96RR4 [T85S]; experiment: Inhibition of recombinant full-length human CaMKK2 T85S mutant at 1 uM using calmodulin as substrate measured after 40 mins in presence of [gamma33P]ATP by scintillation counting method relative to control
Sequence of Calcium/calmodulin-dependent protein kinase kinase 2 (Homo sapiens), Q96RR4 [T85S] (Q96RR4 whole entry T85S): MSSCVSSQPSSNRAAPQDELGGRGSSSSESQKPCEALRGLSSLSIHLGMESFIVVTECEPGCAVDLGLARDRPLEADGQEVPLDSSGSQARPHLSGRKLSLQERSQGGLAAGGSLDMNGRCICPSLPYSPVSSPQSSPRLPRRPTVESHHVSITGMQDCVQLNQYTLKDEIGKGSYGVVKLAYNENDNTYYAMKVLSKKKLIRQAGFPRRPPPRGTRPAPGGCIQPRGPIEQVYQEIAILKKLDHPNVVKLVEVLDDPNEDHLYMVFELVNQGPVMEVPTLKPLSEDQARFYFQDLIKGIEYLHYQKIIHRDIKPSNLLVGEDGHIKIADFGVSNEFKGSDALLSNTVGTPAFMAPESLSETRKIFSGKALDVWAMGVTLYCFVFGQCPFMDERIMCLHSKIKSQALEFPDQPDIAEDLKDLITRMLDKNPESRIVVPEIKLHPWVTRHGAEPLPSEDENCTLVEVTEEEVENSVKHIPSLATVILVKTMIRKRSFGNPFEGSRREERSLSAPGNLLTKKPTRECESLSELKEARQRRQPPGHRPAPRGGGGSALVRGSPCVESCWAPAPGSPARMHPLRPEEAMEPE

[8] = test system: Serine/threonine-protein kinase Chk2 (Homo sapiens), O96017 [R145W]; experiment: Inhibition of recombinant human CHK2 R145W mutant (5 to end residues) at 1 uM using KKKVSRSGLYRSPSMPENLNRPR as substrate measured after 40 mins in presence of [gamma33P]ATP by scintillation counting method relative to control
Outline: (§2)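 Single-point inhibition at 1 µM was measured in the Eurofins KinaseProfiler panel. Values are the mean of two independent experiments.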

[9] = target: Casein kinase I isoform gamma-1 (Homo sapiens) (UniProt Q9HCP0); experiment: Inhibition of recombinant human CK1gamma1 (25 to 355 residues) at 1 uM using KRRRALS(p)VASLPGL as substrate measured after 40 mins in presence of [gamma33P]ATP by scintillation counting method relative to control; outline: as §2
[10] = test system: Platelet-derived growth factor receptor alpha (Homo sapiens), P16234 [D842V]; experiment: Inhibition of recombinant human PDGFRalpha (550 to end residues) D842V mutant at 1 uM using GGMEDIYFEFMGGKKK as substrate measured after 40 mins in presence of [gamma33P]ATP by scintillation counting method relative to control
[11] = target: Protein kinase C epsilon type (Homo sapiens) (UniProt Q02156); experiment: Inhibition of recombinant human PKCepsilon (2 to end residues) at 1 uM using ERMRPRKRQGSVRRRV as substrate measured after 40 mins in presence of [gamma33P]ATP by scintillation counting method relative to control
Sequence of Protein kinase C epsilon type (Homo sapiens) (Q02156 whole entry): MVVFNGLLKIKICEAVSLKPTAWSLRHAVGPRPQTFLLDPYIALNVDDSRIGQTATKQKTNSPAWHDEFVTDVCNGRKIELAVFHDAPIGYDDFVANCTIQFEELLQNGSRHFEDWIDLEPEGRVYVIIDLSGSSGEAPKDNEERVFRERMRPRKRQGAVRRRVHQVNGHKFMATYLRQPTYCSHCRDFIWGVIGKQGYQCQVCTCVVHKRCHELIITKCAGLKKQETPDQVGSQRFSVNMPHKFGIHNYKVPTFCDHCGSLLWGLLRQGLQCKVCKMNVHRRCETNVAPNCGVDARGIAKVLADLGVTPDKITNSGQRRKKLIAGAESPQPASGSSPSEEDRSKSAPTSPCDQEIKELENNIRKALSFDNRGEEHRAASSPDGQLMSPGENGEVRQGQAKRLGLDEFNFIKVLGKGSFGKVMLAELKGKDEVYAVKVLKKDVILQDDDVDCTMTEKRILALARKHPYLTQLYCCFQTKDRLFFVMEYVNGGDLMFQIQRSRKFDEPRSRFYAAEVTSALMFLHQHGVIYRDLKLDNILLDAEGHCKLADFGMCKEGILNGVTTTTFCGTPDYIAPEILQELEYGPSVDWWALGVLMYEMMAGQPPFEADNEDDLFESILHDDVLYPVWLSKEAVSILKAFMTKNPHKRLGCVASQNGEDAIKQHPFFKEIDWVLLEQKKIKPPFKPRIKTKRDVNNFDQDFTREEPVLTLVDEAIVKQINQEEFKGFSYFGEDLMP

[12] = target: Dual specificity tyrosine-phosphorylation-regulated kinase 1B (Homo sapiens) (UniProt Q9Y463); experiment: Inhibition of recombinant full-length human DYRK1B at 1 uM using RRRFRPASPLRGPPK as substrate measured after 40 mins in presence of [gamma33P]ATP by scintillation counting method relative to control
Sequence of Dual specificity tyrosine-phosphorylation-regulated kinase 1B (Homo sapiens) (Q9Y463 whole entry, looked up): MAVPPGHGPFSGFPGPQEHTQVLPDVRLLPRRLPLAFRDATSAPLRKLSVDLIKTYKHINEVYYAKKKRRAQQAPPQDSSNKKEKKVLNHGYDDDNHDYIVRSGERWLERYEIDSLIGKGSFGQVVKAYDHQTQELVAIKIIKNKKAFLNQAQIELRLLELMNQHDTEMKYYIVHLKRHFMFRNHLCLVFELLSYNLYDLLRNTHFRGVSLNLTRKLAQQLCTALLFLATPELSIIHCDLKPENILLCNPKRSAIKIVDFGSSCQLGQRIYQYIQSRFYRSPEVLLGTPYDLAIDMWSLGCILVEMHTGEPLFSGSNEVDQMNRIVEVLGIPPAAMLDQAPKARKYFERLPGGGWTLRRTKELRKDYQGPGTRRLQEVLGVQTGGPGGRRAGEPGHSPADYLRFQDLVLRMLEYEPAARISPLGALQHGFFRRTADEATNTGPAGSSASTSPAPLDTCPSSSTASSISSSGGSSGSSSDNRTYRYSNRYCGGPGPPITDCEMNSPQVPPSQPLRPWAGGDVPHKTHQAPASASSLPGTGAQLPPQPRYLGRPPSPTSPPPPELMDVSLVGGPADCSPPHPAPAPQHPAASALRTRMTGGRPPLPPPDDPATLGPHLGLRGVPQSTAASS

[13] = target: cGMP-dependent protein kinase 1 (Homo sapiens) (UniProt Q13976); experiment: Inhibition of recombinant full-length human PKG1beta at 1 uM using RRRLSFAEPG as substrate measured after 40 mins in presence of [gamma33P]ATP by scintillation counting method relative to control
[14] = target: cGMP-dependent protein kinase 2 (Homo sapiens) (UniProt Q13237); experiment: Inhibition of recombinant full-length human PRKG2 at 1 uM using KKLRRTLSFAEPG as substrate measured after 40 mins in presence of [gamma33P]ATP by scintillation counting method relative to control
[15] = target: Serine/threonine-protein kinase SBK1 (Homo sapiens) (UniProt Q52WX2); experiment: Inhibition of recombinant full-length human SBK1 at 1 uM using KKLRRTLSVA as substrate measured after 120 mins in presence of [gamma33P]ATP by scintillation counting method relative to control
Sequence of Serine/threonine-protein kinase SBK1 (Homo sapiens) (Q52WX2 whole entry, the tested form may be a part): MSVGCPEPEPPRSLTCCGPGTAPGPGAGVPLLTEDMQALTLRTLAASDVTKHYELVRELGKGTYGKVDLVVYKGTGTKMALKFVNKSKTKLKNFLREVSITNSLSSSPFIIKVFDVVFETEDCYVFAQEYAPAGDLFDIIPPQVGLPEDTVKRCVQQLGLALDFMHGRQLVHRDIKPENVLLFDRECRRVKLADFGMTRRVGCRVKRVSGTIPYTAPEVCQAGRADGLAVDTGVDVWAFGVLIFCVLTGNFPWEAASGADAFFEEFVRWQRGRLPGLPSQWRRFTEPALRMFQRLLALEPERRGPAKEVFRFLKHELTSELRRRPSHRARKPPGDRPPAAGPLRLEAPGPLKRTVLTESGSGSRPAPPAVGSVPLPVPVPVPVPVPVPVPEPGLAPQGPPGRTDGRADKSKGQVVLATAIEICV

[16] = target: Tyrosine-protein kinase ITK/TSK (Homo sapiens) (UniProt Q08881); experiment: Inhibition of recombinant human ITK (352 to 617 residues) at 1 uM using myelin basic protein as substrate measured after 40 mins in presence of [gamma33P]ATP by scintillation counting method relative to control
Sequence of Tyrosine-protein kinase ITK/TSK (Homo sapiens) (Q08881 whole entry, the tested form may be a part): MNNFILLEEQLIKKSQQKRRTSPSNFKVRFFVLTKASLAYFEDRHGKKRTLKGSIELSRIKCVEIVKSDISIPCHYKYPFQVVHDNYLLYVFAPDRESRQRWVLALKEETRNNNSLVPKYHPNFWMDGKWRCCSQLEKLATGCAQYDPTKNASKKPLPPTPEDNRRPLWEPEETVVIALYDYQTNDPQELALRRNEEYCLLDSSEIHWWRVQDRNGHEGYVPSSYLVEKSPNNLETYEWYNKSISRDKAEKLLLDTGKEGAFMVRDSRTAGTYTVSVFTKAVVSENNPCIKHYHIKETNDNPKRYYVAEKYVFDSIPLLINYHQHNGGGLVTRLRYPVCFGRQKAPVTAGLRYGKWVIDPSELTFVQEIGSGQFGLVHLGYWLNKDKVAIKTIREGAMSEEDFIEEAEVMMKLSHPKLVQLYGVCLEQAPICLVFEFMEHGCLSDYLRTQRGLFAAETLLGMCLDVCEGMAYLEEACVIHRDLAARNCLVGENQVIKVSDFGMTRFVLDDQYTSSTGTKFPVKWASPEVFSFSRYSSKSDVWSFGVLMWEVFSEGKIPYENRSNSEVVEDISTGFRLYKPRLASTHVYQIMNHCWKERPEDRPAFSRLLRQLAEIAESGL

[17] = target: Serine/threonine-protein kinase tousled-like 1 (Homo sapiens) (UniProt Q9UKI8); experiment: Inhibition of recombinant full-length human TLK1 at 1 uM using casein as substrate measured after 40 mins in presence of [gamma33P]ATP by scintillation counting method relative to control
Sequence of Serine/threonine-protein kinase tousled-like 1 (Homo sapiens) (Q9UKI8 whole entry, the tested form may be a part): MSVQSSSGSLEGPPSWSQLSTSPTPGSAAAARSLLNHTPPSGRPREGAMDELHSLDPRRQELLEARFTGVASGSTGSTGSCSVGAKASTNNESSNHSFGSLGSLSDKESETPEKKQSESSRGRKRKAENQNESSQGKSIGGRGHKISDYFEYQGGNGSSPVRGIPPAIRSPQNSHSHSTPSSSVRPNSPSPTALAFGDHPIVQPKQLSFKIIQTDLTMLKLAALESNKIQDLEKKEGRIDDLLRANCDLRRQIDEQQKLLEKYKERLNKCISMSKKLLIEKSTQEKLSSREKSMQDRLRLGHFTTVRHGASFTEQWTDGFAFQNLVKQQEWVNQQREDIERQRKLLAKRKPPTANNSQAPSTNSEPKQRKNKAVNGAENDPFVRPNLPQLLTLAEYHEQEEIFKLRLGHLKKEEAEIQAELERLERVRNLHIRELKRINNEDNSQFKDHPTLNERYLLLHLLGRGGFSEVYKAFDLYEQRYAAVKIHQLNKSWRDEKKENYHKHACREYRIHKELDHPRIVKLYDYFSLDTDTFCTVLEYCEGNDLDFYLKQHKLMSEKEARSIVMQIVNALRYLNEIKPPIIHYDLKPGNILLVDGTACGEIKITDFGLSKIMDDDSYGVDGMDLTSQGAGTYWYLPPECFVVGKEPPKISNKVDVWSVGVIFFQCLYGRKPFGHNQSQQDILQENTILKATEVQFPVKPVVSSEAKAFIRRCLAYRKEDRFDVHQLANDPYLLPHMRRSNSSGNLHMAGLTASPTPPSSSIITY

[18] = target: TRAF2 and NCK-interacting protein kinase (Homo sapiens) (UniProt Q9UKE5); experiment: Inhibition of human TNIK (1 to 367 residues) at 1 uM using RLGRDKYKTLRQIRQ as substrate measured after 40 mins in presence of [gamma33P]ATP by scintillation counting method relative to control; outline: as §1
[19] = target: Testis-specific serine/threonine-protein kinase 3 (Homo sapiens) (UniProt Q96PN8); experiment: Inhibition of recombinant full-length human TSSK3 at 1 uM using AMARAASAAALARRR as substrate measured after 40 mins in presence of [gamma33P]ATP by scintillation counting method relative to control
[20] = target: Mitogen-activated protein kinase 1 (Homo sapiens) (UniProt P28482); experiment: Inhibition of recombinant full-length human MAPK1 at 1 uM using MBP as substrate measured after 40 mins in presence of [gamma33P]ATP by scintillation counting method relative to control
Sequence of Mitogen-activated protein kinase 1 (Homo sapiens) (P28482 whole entry): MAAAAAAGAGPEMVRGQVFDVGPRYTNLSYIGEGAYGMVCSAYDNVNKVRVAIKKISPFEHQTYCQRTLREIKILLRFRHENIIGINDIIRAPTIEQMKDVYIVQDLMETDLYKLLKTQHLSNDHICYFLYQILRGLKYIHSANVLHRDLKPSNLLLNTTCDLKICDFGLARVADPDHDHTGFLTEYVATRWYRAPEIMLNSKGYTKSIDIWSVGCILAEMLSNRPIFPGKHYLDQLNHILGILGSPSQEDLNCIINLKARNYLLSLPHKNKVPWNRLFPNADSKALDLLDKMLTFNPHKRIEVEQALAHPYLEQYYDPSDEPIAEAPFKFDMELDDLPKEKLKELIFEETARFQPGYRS

[21] = target: Cyclin-dependent kinase 9 (Homo sapiens) (UniProt P50750); conditions: A549, 0.25 uM

For `CN(C)C(=O)c1cc2cnc(Nc3ccc(NC(=O)CCCCCCCN=C=S)cc3)nc2n1C1CCCC1`, the inhibition [1] was 98%, the Activity (NCI-H1299 [2]) was 1.11% and the Activity (NCI-H1299 [3]) was “Active”. For the same compound, the inhibition [4] was 99%, the inhibition [5] was 71% and the inhibition [6] was -4%. It also gave an inhibition [7] of 88%, an inhibition [8] of 52% and an inhibition [9] of 11%. The inhibition [10] was 44%, the inhibition [11] was -3% and the inhibition [12] was 0%. The inhibition [13] was 0%, the inhibition [14] was 0% and the inhibition [15] was 88%. For the same compound, the inhibition [16] was 91%, the inhibition [17] was 7% and the inhibition [18] was 69%. The inhibition [19] was 4%, the inhibition [20] was 3% and the inhibition [21] was “Active”.
